# Laboratory results reported in ChEMBL document CHEMBL1649441, “Potency and bactericidal activity of iclaprim against recent clinical gram-positive isolates” (2009).
# Experiments:
# Type in all cases: functional
# Enterococcus faecium [1] = assay: Antibacterial activity against Enterococcus faecium assessed as inhibition of bacterial growth at 1 ug/ml by CLSI broth microdilution method
# [2] = system: Streptococcus sp. 'group B'; assay: Antibacterial activity against Beta-hemolytic Streptococcus group B assessed as inhibition of bacterial growth at 1 ug/ml by CLSI broth microdilution method
# Outline: (§1)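 Clinical isolates from skin/soft tissue, bloodstream and respiratory specimens were tested by broth microdilution per CLSI M7-A7 and M100-S18, with quality controls. Values are the number of isolates inhibited at each concentration, or MIC / percent susceptible. Highest concentration tested was 8 µg/ml for iclaprim and trimethoprim-sulfamethoxazole, and 64 µg/ml for trimethoprim.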
# Enterococcus faecalis [3] = assay: Antibacterial activity against Enterococcus faecalis by CLSI broth microdilution method
# [4] = system: Streptococcus sp. 'group A'; assay: Antibacterial activity against Beta-hemolytic Streptococcus group A assessed as inhibition of bacterial growth at 0.06 ug/ml by CLSI broth microdilution method; outline: as §1
# [5] = system: Streptococcus sp. 'group B'; assay: Antibacterial activity against Beta-hemolytic Streptococcus group B assessed as inhibition of bacterial growth at 2 ug/ml by CLSI broth microdilution method; outline: as §1
# Staphylococcus aureus [6] = assay: (§2) Antibacterial activity against Methicillin-resistant Staphylococcus aureus assessed as inhibition of bacterial growth at […] by CLSI broth microdilution method
# [7] = system: Streptococcus sp. 'group B'; assay: Antibacterial activity against Beta-hemolytic Streptococcus group B assessed as inhibition of bacterial growth at 4 ug/ml by CLSI broth microdilution method; outline: as §1
# Staphylococcus aureus [8] = assay: as §2; remark: listed apart in the source
# [9] = system: Streptococcus sp. 'group A'; assay: Antibacterial activity against Beta-hemolytic Streptococcus group A assessed as inhibition of bacterial growth at 0.5 ug/ml by CLSI broth microdilution method; outline: as §1
# Enterococcus faecalis [10] = assay: Antibacterial activity against Enterococcus faecalis assessed as inhibition of bacterial growth at 4 ug/ml by CLSI broth microdilution method; outline: as §1
# Enterococcus faecium [11] = assay: (§3) Antibacterial activity against Enterococcus faecium assessed as inhibition of bacterial growth at […] by CLSI broth microdilution method
# Enterococcus faecium [12] = assay: Antibacterial activity against Enterococcus faecium by CLSI broth microdilution method
# Staphylococcus aureus [13] = assay: Antibacterial activity against Methicillin-sensitive Staphylococcus aureus assessed as inhibition of bacterial growth at 1 ug/ml by CLSI broth microdilution method
# Staphylococcus aureus [14] = assay: Antibacterial activity against Methicillin-sensitive Staphylococcus aureus by CLSI broth microdilution method
# Staphylococcus aureus [15] = assay: Antibacterial activity against Methicillin-resistant Staphylococcus aureus assessed as inhibition of bacterial growth at 0.06 ug/ml by CLSI broth microdilution method
# Outline: (§4)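 Recent clinical isolates from skin/soft tissue, bloodstream and respiratory specimens. Tested by broth microdilution per CLSI M7-A7 and M100-S18, with the appropriate quality controls. The thymidine content of the test medium was assessed to rule out artifactual inhibition.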
# Enterococcus faecalis [16] = assay: (§5) Antibacterial activity against Enterococcus faecalis assessed as inhibition of bacterial growth at […] by CLSI broth microdilution method
# [17] = system: Streptococcus sp. 'group A'; assay: (§6) Antibacterial activity against Beta-hemolytic Streptococcus group A assessed as inhibition of bacterial growth at […] by CLSI broth microdilution method
# [18] = system: Streptococcus sp. 'group A'; assay: as §6; remark: listed apart in the source
# Staphylococcus aureus [19] = assay: Antibacterial activity against Methicillin-sensitive Staphylococcus aureus assessed as inhibition of bacterial growth at 8 ug/ml by CLSI broth microdilution method; outline: as §4
# [20] = system: Streptococcus sp. 'group A'; assay: Antibacterial activity against Beta-hemolytic Streptococcus group A by CLSI broth microdilution method; outline: as §1
# Enterococcus faecium [21] = assay: as §3; remark: listed apart in the source
# Enterococcus faecalis [22] = assay: Antibacterial activity against Enterococcus faecalis assessed as inhibition of bacterial growth at 1 ug/ml by CLSI broth microdilution method; outline: as §1
# Enterococcus faecalis [23] = assay: Antibacterial activity against Enterococcus faecalis assessed as inhibition of bacterial growth at 2 ug/ml by CLSI broth microdilution method; outline: as §1
# Enterococcus faecium [24] = assay: Antibacterial activity against Enterococcus faecium assessed as inhibition of bacterial growth at 2 ug/ml by CLSI broth microdilution method
# Staphylococcus aureus [25] = assay: Antibacterial activity against Methicillin-resistant Staphylococcus aureus assessed as inhibition of bacterial growth at 1 ug/ml by CLSI broth microdilution method; outline: as §4
# Enterococcus faecium [26] = assay: Antibacterial activity against Enterococcus faecium assessed as inhibition of bacterial growth at 8 ug/ml by CLSI broth microdilution method
# Staphylococcus aureus [27] = assay: Antibacterial activity against Methicillin-resistant Staphylococcus aureus assessed as inhibition of bacterial growth at 4 ug/ml by CLSI broth microdilution method; outline: as §4
# [28] = system: Streptococcus sp. 'group B'; assay: Antibacterial activity against Beta-hemolytic Streptococcus group B assessed as inhibition of bacterial growth at 0.06 ug/ml by CLSI broth microdilution method; outline: as §1
# Enterococcus faecium [29] = assay: Antibacterial activity against Enterococcus faecium assessed as inhibition of bacterial growth at 0.03 ug/ml by CLSI broth microdilution method; outline: as §1
# Staphylococcus aureus [30] = assay: Antibacterial activity against Methicillin-resistant Staphylococcus aureus assessed as inhibition of bacterial growth at 0.5 ug/ml by CLSI broth microdilution method; outline: as §4
# Enterococcus faecalis [31] = assay: as §5; remark: listed apart in the source
# Staphylococcus aureus [32] = assay: Antibacterial activity against Methicillin-sensitive Staphylococcus aureus assessed as inhibition of bacterial growth at 0.5 ug/ml by CLSI broth microdilution method
# Staphylococcus aureus [33] = assay: Antibacterial activity against Methicillin-resistant Staphylococcus aureus assessed as inhibition of bacterial growth at 2 ug/ml by CLSI broth microdilution method; outline: as §4
# Enterococcus faecalis [34] = assay: Antibacterial activity against Enterococcus faecalis assessed as inhibition of bacterial growth at 0.06 ug/ml by CLSI broth microdilution method; outline: as §1
# [35] = system: Streptococcus sp. 'group B'; assay: Antibacterial activity against Beta-hemolytic Streptococcus group B by CLSI broth microdilution method; outline: as §1
# Staphylococcus aureus [36] = assay: Antibacterial activity against Methicillin-sensitive Staphylococcus aureus assessed as inhibition of bacterial growth at […] by CLSI broth microdilution method; set-up: Activity: scale not given: the % may be the effect or the level left
# [37] = system: Streptococcus sp. 'group B'; assay: Antibacterial activity against Beta-hemolytic Streptococcus group B assessed as inhibition of bacterial growth at 0.5 ug/ml by CLSI broth microdilution method; outline: as §1
# [38] = system: Streptococcus sp. 'group A'; assay: Antibacterial activity against Beta-hemolytic Streptococcus group A assessed as inhibition of bacterial growth at 4 ug/ml by CLSI broth microdilution method; outline: as §1
# Staphylococcus aureus [39] = assay: Antibacterial activity against Methicillin-sensitive Staphylococcus aureus assessed as inhibition of bacterial growth at 2 ug/ml by CLSI broth microdilution method
# [40] = system: Streptococcus sp. 'group B'; assay: Antibacterial activity against Beta-hemolytic Streptococcus group B assessed as inhibition of bacterial growth at […] by CLSI broth microdilution method; note: tested at 0.25 µg/mL
# [41] = system: Streptococcus sp. 'group B'; assay: Antibacterial activity against Beta-hemolytic Streptococcus group B assessed as inhibition of bacterial growth at 0.03 ug/ml by CLSI broth microdilution method; outline: as §1
# [42] = system: Streptococcus sp. 'group B'; assay: Antibacterial activity against Beta-hemolytic Streptococcus group B assessed as inhibition of bacterial growth at 8 ug/ml by CLSI broth microdilution method; outline: as §1
# Staphylococcus aureus [43] = assay: Antibacterial activity against Methicillin-resistant Staphylococcus aureus assessed as inhibition of bacterial growth at 8 ug/ml by CLSI broth microdilution method; outline: as §4
# Enterococcus faecium [44] = assay: Antibacterial activity against Enterococcus faecium assessed as inhibition of bacterial growth at 0.06 ug/ml by CLSI broth microdilution method; outline: as §1
structure (smiles),measurement,setting,value
COc1cc(Cc2cnc(N)nc2N)c2c(c1OC)OC(C1CC1)C=C2 (stereo not drawn),inhibition at 1 µg/mL,Enterococcus faecium [1],42.2%
same,inhibition at 1 µg/mL,[2],100%
same,MIC50,Enterococcus faecalis [3],0.015 µg/mL
same,MIC90,Enterococcus faecalis [3],4 µg/mL
same,inhibition at 0.06 µg/mL,[4],99.3%
same,inhibition at 2 µg/mL,[5],100%
same,inhibition at […],Staphylococcus aureus [6],91.1%
same,inhibition at 4 µg/mL,[7],100%
same,inhibition at […],Staphylococcus aureus [8],92.3%
same,inhibition at 0.5 µg/mL,[9],100%
same,inhibition at 4 µg/mL,Enterococcus faecalis [10],96.8%
same,inhibition at […],Enterococcus faecium [11],38%
same,MIC50,Enterococcus faecium [12],2 µg/mL
same,MIC90,Enterococcus faecium [12],> 8 µg/mL
same,inhibition at 1 µg/mL,Staphylococcus aureus [13],98.7%
same,MIC50,Staphylococcus aureus [14],0.06 µg/mL
same,MIC90,Staphylococcus aureus [14],0.12 µg/mL
same,inhibition at 0.06 µg/mL,Staphylococcus aureus [15],69.6%
same,inhibition at […],Enterococcus faecalis [16],70.6%
same,inhibition at […],[17],100%
same,inhibition at […],[18],100%
same,inhibition at 8 µg/mL,Staphylococcus aureus [19],100%
same,MIC50,[20],0.015 µg/mL
same,MIC90,[20],0.03 µg/mL
same,inhibition at […],Enterococcus faecium [21],38.3%
same,inhibition at 1 µg/mL,Enterococcus faecalis [22],71%
same,inhibition at 2 µg/mL,Enterococcus faecalis [23],71.9%
same,inhibition at 2 µg/mL,Enterococcus faecium [24],58.1%
same,inhibition at 1 µg/mL,Staphylococcus aureus [25],93.8%
same,inhibition at 8 µg/mL,Enterococcus faecium [26],75.6%
same,inhibition at 4 µg/mL,Staphylococcus aureus [27],97.9%
same,inhibition at 0.06 µg/mL,[28],5.4%
same,inhibition at 0.03 µg/mL,Enterococcus faecium [29],37.6%
same,inhibition at 0.5 µg/mL,Staphylococcus aureus [30],92.9%
same,inhibition at […],Enterococcus faecalis [31],69%
same,inhibition at 0.5 µg/mL,Staphylococcus aureus [32],98.6%
same,inhibition at 2 µg/mL,Staphylococcus aureus [33],94.6%
same,inhibition at 0.06 µg/mL,Enterococcus faecalis [34],67.1%
same,MIC50,[35],0.12 µg/mL
same,MIC90,[35],0.25 µg/mL
same,inhibition at […],Staphylococcus aureus [36]; Staphylococcus aureus,95.6%
same,inhibition at 0.5 µg/mL,[37],100%
same,inhibition at 4 µg/mL,[38],100%
same,inhibition at 2 µg/mL,Staphylococcus aureus [39],98.7%
same,inhibition at […],[40],91.2%
same,inhibition at 0.03 µg/mL,[41],0.5%
same,inhibition at 8 µg/mL,[42],100%
same,inhibition at 8 µg/mL,Staphylococcus aureus [43],100%
same,inhibition at 0.06 µg/mL,Enterococcus faecium [44],37.6%
COc1cc(Cc2cnc(N)nc2N)cc(OC)c1OC [TRIMETHOPRIM],inhibition at 1 µg/mL,Enterococcus faecium [1],38%
same,inhibition at 1 µg/mL,[2],51%
same,MIC50,Enterococcus faecalis [3],0.25 µg/mL
same,MIC90,Enterococcus faecalis [3],> 64 µg/mL
same,inhibition at 0.06 µg/mL,[4],8.6%
same,inhibition at 2 µg/mL,[5],89.2%
same,inhibition at […],Staphylococcus aureus [6],0.2%
same,inhibition at 4 µg/mL,[7],99.5%
same,inhibition at […],Staphylococcus aureus [8],5.7%
same,inhibition at 0.5 µg/mL,[9],98.5%
same,inhibition at 4 µg/mL,Enterococcus faecalis [10],70%
same,inhibition at […],Enterococcus faecium [11],36%
same,MIC50,Enterococcus faecium [12],32 µg/mL
same,MIC90,Enterococcus faecium [12],> 64 µg/mL
same,inhibition at 1 µg/mL,Staphylococcus aureus [13],90.2%
same,MIC50,Staphylococcus aureus [14],1 µg/mL
same,MIC90,Staphylococcus aureus [14],1 µg/mL
same,inhibition at 0.06 µg/mL,Staphylococcus aureus [15],< 0.1%
same,inhibition at […],Enterococcus faecalis [16],56.5%
same,inhibition at […],[17],45.9%
same,inhibition at […],[18],84.6%
same,inhibition at 8 µg/mL,Staphylococcus aureus [19],98.7%
same,MIC50,[20],0.25 µg/mL
same,MIC90,[20],0.5 µg/mL
same,inhibition at […],Enterococcus faecium [21],37.3%
same,inhibition at 1 µg/mL,Enterococcus faecalis [22],64.5%
same,inhibition at 2 µg/mL,Enterococcus faecalis [23],67.7%
same,inhibition at 2 µg/mL,Enterococcus faecium [24],38.3%
same,inhibition at 1 µg/mL,Staphylococcus aureus [25],88.5%
same,inhibition at 8 µg/mL,Enterococcus faecium [26],41.6%
same,inhibition at 4 µg/mL,Staphylococcus aureus [27],92.5%
same,inhibition at 0.06 µg/mL,[28],0%
same,inhibition at 0.03 µg/mL,Enterococcus faecium [29],13.9%
same,inhibition at 0.5 µg/mL,Staphylococcus aureus [30],47.7%
same,inhibition at […],Enterococcus faecalis [31],29.7%
same,inhibition at 0.5 µg/mL,Staphylococcus aureus [32],34.3%
same,inhibition at 2 µg/mL,Staphylococcus aureus [33],92.1%
same,inhibition at 0.06 µg/mL,Enterococcus faecalis [34],4.2%
same,MIC50,[35],1 µg/mL
same,MIC90,[35],4 µg/mL
same,Activity,Staphylococcus aureus [36],0.3%
same,inhibition at 0.5 µg/mL,[37],5.9%
same,inhibition at 4 µg/mL,[38],100%
same,inhibition at 2 µg/mL,Staphylococcus aureus [39],97.8%
same,inhibition at […],[40],0.5%
same,inhibition at 0.03 µg/mL,[41],0%
same,inhibition at 8 µg/mL,[42],100%
same,inhibition at 8 µg/mL,Staphylococcus aureus [43],92.9%
same,inhibition at 0.06 µg/mL,Enterococcus faecium [44],30.4%
